Test results taken from ChEMBL document CHEMBL1154352, “Toll-like receptor 7 selective synthetic oligoribonucleotide agonists: synthesis and structure-activity relationship studies” (J Med Chem, 2009).
Activity calls are given as the source filed them. The calls are words filed in the database; no cut-off is given here.

Assays:
[1] = target: T1, Toll-like receptor 7 (Homo sapiens) (UniProt Q9NYK1); test: Activation of human TLR7 expressed in HEK293XL assessed as fold induction of NF-kappaB activity at 50 ug/ml after 18 hrs by reporter gene assay relative to control
T1 sequence (whole entry): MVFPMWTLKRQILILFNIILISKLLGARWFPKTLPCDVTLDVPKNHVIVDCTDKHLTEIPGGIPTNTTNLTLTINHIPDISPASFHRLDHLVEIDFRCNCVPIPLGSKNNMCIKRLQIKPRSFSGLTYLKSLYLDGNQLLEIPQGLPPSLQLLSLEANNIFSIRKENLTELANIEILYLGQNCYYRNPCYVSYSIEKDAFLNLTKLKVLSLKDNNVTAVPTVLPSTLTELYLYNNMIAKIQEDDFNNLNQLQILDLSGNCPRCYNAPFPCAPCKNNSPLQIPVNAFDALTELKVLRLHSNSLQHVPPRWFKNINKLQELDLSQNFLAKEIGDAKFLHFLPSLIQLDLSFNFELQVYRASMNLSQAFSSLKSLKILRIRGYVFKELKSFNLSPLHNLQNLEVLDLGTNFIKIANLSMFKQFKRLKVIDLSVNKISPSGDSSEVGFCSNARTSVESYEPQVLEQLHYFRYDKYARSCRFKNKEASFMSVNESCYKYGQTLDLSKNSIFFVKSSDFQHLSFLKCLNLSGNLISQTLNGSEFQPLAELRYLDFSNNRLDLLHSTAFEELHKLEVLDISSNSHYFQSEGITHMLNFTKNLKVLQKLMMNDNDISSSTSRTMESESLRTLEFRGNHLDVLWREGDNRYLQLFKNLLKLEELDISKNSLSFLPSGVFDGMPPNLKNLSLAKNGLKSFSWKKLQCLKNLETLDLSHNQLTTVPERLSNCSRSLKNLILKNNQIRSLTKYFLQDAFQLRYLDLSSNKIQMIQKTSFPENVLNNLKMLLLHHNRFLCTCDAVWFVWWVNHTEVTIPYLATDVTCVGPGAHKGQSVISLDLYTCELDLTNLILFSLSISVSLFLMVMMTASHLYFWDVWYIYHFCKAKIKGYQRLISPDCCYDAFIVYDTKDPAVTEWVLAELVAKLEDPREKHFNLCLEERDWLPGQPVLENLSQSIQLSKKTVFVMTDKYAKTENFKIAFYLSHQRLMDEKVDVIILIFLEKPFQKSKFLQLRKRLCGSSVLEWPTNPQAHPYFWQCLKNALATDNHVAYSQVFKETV
How it was run: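 HEK293 cells stably expressing human TLR7 or TLR8, transiently transfected with SEAP reporter plasmid; medium replaced, SIMRA compounds added, 18 h incubation. Supernatant SEAP measured by QuantiBlue; expressed as fold increase in NF-κB activity over PBS control. Tabulated data at 50 μg/mL, representative of three independent experiments.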

[2] = target: T2, Toll-like receptor 9 (Mus musculus) (UniProt Q9EQU3); test: Activation of mouse TLR9 expressed in HEK293 assessed as induction of NF-kappaB activity reporter gene assay; format: cell-based
T2 sequence (whole entry): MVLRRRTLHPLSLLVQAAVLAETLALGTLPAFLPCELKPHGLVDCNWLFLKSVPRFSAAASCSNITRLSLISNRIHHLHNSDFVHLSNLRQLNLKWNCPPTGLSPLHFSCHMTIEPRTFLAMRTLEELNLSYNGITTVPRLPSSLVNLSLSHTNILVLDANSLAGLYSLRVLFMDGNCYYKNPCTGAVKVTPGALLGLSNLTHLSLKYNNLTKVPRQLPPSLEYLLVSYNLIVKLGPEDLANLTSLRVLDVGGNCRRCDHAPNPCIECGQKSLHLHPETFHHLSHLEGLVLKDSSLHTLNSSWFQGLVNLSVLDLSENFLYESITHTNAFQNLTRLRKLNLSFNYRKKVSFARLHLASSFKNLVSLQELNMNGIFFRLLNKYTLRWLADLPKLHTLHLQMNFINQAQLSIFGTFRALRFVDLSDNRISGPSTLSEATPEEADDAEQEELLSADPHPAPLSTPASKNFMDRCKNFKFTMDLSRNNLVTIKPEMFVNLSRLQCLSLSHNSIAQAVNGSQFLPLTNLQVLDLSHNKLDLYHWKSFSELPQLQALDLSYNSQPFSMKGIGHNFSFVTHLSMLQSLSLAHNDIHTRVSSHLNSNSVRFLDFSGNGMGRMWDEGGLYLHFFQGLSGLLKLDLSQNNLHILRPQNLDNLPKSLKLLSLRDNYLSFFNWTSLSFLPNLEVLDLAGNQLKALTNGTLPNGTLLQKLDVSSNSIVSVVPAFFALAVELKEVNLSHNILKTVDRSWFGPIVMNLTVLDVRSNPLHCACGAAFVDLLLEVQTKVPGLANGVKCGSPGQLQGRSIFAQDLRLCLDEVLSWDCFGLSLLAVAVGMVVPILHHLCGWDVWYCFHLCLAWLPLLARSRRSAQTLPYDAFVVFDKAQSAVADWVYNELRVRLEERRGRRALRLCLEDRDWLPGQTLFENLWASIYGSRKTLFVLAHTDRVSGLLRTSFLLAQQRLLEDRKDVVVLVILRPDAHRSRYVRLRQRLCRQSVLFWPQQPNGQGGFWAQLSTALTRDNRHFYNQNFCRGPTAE

| Structure (SMILES) | fold change (FC) [1] | Activity [2] |
| --- | --- | --- |
| Nc1ccn([C@@H]2O[C@H](COP(=O)(S)O[C@H]3[C@@H](O)[C@H](n4cnc5c(N)ncnc54)O[C@@H]3CO)[C@@H](OP(=O)(S)OC[C@H]3O[C@@H](n4ccc(=O)[nH]c4=O)[C@H](O)[C@@H]3OP(=O)(S)OC[C@H]3O[C@@H](n4ccc5c(=O)[nH]c(N)nc54)[C@H](O)[C@@H]3OP(=O)(S)OC[C@H]3O[C@@H](n4cnc5c(N)ncnc54)[C@H](O)[C@@H]3OP(=O)(S)OC[C@H]3O[C@@H](n4ccc5c(=O)[nH]c(N)nc54)[C@H](O)[C@@H]3OP(=O)(S)OC[C@H]3O[C@@H](n4cnc5c(N)ncnc54)[C@H](O)[C@@H]3OP(=O)(S)OC[C@H]3O[C@@H](n4ccc5c(=O)[nH]c(N)nc54)[C@H](O)[C@@H]3OP(=O)(S)OC[C@H]3O[C@@H](n4ccc(N)nc4=O)[C@H](O)[C@@H]3OP(=O)(S)OC[C@H]3O[C@@H](n4ccc(=O)[nH]c4=O)[C@H](O)[C@@H]3OP(=O)(S)OC[C@H]3O[C@@H](n4ccc(=O)[nH]c4=O)[C@H](O)[C@@H]3OP(=O)(S)OCC(O)COP(=O)(S)O[C@H]3[C@@H](O)[C@H](n4ccc(=O)[nH]c4=O)O[C@@H]3COP(=O)(S)O[C@H]3[C@@H](O)[C@H](n4ccc(=O)[nH]c4=O)O[C@@H]3COP(=O)(S)O[C@H]3[C@@H](O)[C@H](n4ccc(N)nc4=O)O[C@@H]3COP(=O)(S)O[C@H]3[C@@H](O)[C@H](n4ccc5c(=O)[nH]c(N)nc54)O[C@@H]3COP(=O)(S)O[C@H]3[C@@H](O)[C@H](n4cnc5c(N)ncnc54)O[C@@H]3COP(=O)(S)O[C@H]3[C@@H](O)[C@H](n4ccc5c(=O)[nH]c(N)nc54)O[C@@H]3COP(=O)(S)O[C@H]3[C@@H](O)[C@H](n4cnc5c(N)nc(N)nc54)O[C@@H]3COP(=O)(S)O[C@H]3[C@@H](O)[C@H](n4ccc5c(=O)[nH]c(N)nc54)O[C@@H]3COP(=O)(S)O[C@H]3[C@@H](O)[C@H](n4ccc(=O)[nH]c4=O)O[C@@H]3COP(=O)(S)O[C@H]3[C@@H](O)[C@H](n4ccc(N)nc4=O)O[C@@H]3COP(=O)(S)O[C@H]3[C@@H](O)[C@H](n4cnc5c(N)ncnc54)O[C@@H]3CO)[C@H]2O)c(=O)n1 (stereo partly specified) | 16.8 | inactive |
| Nc1ccn([C@@H]2O[C@H](COP(=O)(S)O[C@H]3[C@@H](O)[C@H](n4cnc5c(N)ncnc54)O[C@@H]3CO)[C@@H](OP(=O)(S)OC[C@H]3O[C@@H](n4ccc(=O)[nH]c4=O)[C@H](O)[C@@H]3OP(=O)(S)OC[C@H]3O[C@@H](n4ccc(=O)[nH]c4=O)[C@H](O)[C@@H]3OP(=O)(S)OC[C@H]3O[C@@H](n4ccc5c(=O)[nH]c(N)nc54)[C@H](O)[C@@H]3OP(=O)(S)OC[C@H]3O[C@@H](n4cnc5c(N)ncnc54)[C@H](O)[C@@H]3OP(=O)(S)OC[C@H]3O[C@@H](n4ccc(N)nc4=O)[C@H](O)[C@@H]3OP(=O)(S)OC[C@H]3O[C@@H](n4ccc(=O)[nH]c4=O)[C@H](O)[C@@H]3OP(=O)(S)OC[C@H]3O[C@@H](n4ccc(=O)[nH]c4=O)[C@H](O)[C@@H]3OP(=O)(S)OC[C@H]3O[C@@H](n4ccc5c(=O)[nH]c(N)nc54)[C@H](O)[C@@H]3OP(=O)(S)OC[C@H]3O[C@@H](n4cnc5c(N)ncnc54)[C@H](O)[C@@H]3OP(=O)(S)OCC(O)COP(=O)(S)O[C@H]3[C@@H](O)[C@H](n4cnc5c(N)ncnc54)O[C@@H]3COP(=O)(S)O[C@H]3[C@@H](O)[C@H](n4ccc5c(=O)[nH]c(N)nc54)O[C@@H]3COP(=O)(S)O[C@H]3[C@@H](O)[C@H](n4ccc(=O)[nH]c4=O)O[C@@H]3COP(=O)(S)O[C@H]3[C@@H](O)[C@H](n4ccc(=O)[nH]c4=O)O[C@@H]3COP(=O)(S)O[C@H]3[C@@H](O)[C@H](n4ccc(N)nc4=O)O[C@@H]3COP(=O)(S)O[C@H]3[C@@H](O)[C@H](n4cnc5c(N)ncnc54)O[C@@H]3COP(=O)(S)O[C@H]3[C@@H](O)[C@H](n4ccc5c(=O)[nH]c(N)nc54)O[C@@H]3COP(=O)(S)O[C@H]3[C@@H](O)[C@H](n4ccc(=O)[nH]c4=O)O[C@@H]3COP(=O)(S)O[C@H]3[C@@H](O)[C@H](n4ccc(=O)[nH]c4=O)O[C@@H]3COP(=O)(S)O[C@H]3[C@@H](O)[C@H](n4ccc(N)nc4=O)O[C@@H]3COP(=O)(S)O[C@H]3[C@@H](O)[C@H](n4cnc5c(N)ncnc54)O[C@@H]3CO)[C@H]2O)c(=O)n1 (stereo partly specified) | 9.1 | inactive |
| Nc1ccn([C@@H]2O[C@H](COP(=O)(S)O[C@H]3[C@@H](O)[C@H](n4ccc(N)nc4=O)O[C@@H]3COP(=O)(S)O[C@H]3[C@@H](O)[C@H](n4cnc5c(N)ncnc54)O[C@@H]3COP(=O)(S)O[C@H]3[C@@H](O)[C@H](n4ccc5c(=O)[nH]c(N)nc54)O[C@@H]3COP(=O)(S)O[C@H]3[C@@H](O)[C@H](n4ccc(=O)[nH]c4=O)O[C@@H]3COP(=O)(S)O[C@H]3[C@@H](O)[C@H](n4ccc(=O)[nH]c4=O)O[C@@H]3COP(=O)(S)O[C@H]3[C@@H](O)[C@H](n4ccc(N)nc4=O)O[C@@H]3COP(=O)(S)O[C@H]3[C@@H](O)[C@H](n4cnc5c(N)ncnc54)O[C@@H]3CO)[C@@H](OP(=O)(S)OC[C@H]3O[C@@H](n4ccc(=O)[nH]c4=O)[C@H](O)[C@@H]3OP(=O)(S)OC[C@H]3O[C@@H](n4ccc(=O)[nH]c4=O)[C@H](O)[C@@H]3OP(=O)(S)OC[C@H]3O[C@@H](n4ccc(=O)[nH]c4=O)[C@H](O)[C@@H]3OP(=O)(S)OCC(O)COP(=O)(S)O[C@H]3[C@@H](O)[C@H](n4ccc(=O)[nH]c4=O)O[C@@H]3COP(=O)(S)O[C@H]3[C@@H](O)[C@H](n4ccc(=O)[nH]c4=O)O[C@@H]3COP(=O)(S)O[C@H]3[C@@H](O)[C@H](n4ccc(=O)[nH]c4=O)O[C@@H]3COP(=O)(S)O[C@H]3[C@@H](O)[C@H](n4ccc(N)nc4=O)O[C@@H]3COP(=O)(S)O[C@H]3[C@@H](O)[C@H](n4ccc(N)nc4=O)O[C@@H]3COP(=O)(S)O[C@H]3[C@@H](O)[C@H](n4cnc5c(N)ncnc54)O[C@@H]3COP(=O)(S)O[C@H]3[C@@H](O)[C@H](n4ccc5c(=O)[nH]c(N)nc54)O[C@@H]3COP(=O)(S)O[C@H]3[C@@H](O)[C@H](n4ccc(=O)[nH]c4=O)O[C@@H]3COP(=O)(S)O[C@H]3[C@@H](O)[C@H](n4ccc(=O)[nH]c4=O)O[C@@H]3COP(=O)(S)O[C@H]3[C@@H](O)[C@H](n4ccc(N)nc4=O)O[C@@H]3COP(=O)(S)O[C@H]3[C@@H](O)[C@H](n4cnc5c(N)ncnc54)O[C@@H]3CO)[C@H]2O)c(=O)n1 (stereo partly specified) | 23.3 | inactive |
